In ChEMBL document CHEMBL3352597, “Heck products of parthenolide and melampomagnolide-B as anticancer modulators that modify cell cycle progression” (Eur J Med Chem, 2014):
Calls of active or inactive are those of the source. No cut-off for these calls is given here.

Assays:
Type in all cases: functional
CCRF-CEM = test: Anticancer activity against human CCRF-CEM cells
Summary of the method: (§1)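 NCI 60 human cancer cell line panel, multiple-dose testing at five concentrations (10^-4, 10^-5, 10^-6, 10^-7 and 10^-8 M). Dose-response curves plot cytotoxic effect against log10 of drug concentration for each cell line. GI50 is the molar concentration giving 50% growth inhibition; LC50 is the concentration killing 50% of cells.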

HL-60(TB) = test: Anticancer activity against human HL-60(TB) cells; summary of the method: as §1
K562 = test: Anticancer activity against human K562 cells; summary of the method: as §1
[1] = Anticancer activity against human MOLT4 cells; summary of the method: as §1
[2] = Anticancer activity against human RPMI8226 cells; summary of the method: as §1
SR = test: Anticancer activity against human SR cells
Summary of the method: (§2)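 NCI 60 human tumour cell line screen. A single-concentration pre-screen was run at 10^-5 M. Compounds selected from it were then tested at five concentrations, 10^-4 to 10^-8 M. Dose-response curves plotted cytotoxic effect against log10 of the drug concentration for each cell line. GI50 is the molar concentration giving 50% growth inhibition, and LC50 the concentration killing 50% of cells.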

A549 = test: Anticancer activity against human A549 cells; summary of the method: as §1
HOP-62 = test: Anticancer activity against human HOP62 cells; summary of the method: as §1
NCI-H226 = test: Anticancer activity against human NCI-H226 cells; summary of the method: as §1
NCI-H23 = test: Anticancer activity against human NCI-H23 cells; summary of the method: as §1
NCI-H322M = test: Anticancer activity against human NCI-H322M cells after 48 hrs; summary of the method: as §1
NCI-H460 = test: Anticancer activity against human NCI-H460 cells; summary of the method: as §1
NCI-H522 = test: Anticancer activity against human NCI-H522 cells; summary of the method: as §1
[3] = Anticancer activity against human COLO205 cells; summary of the method: as §1
HCC 2998 = test: Anticancer activity against human HCC2998 cells; summary of the method: as §1
[4] = Anticancer activity against human HCT116 cells; summary of the method: as §1
[5] = Anticancer activity against human HCT15 cells; summary of the method: as §1
HT-29 = test: Anticancer activity against human HT-29 cells; summary of the method: as §1
KM12 = test: Anticancer activity against human KM12 cells; summary of the method: as §1
SW-620 = test: Anticancer activity against human SW620 cells; summary of the method: as §2
SF-268 = test: Anticancer activity against human SF268 cells; summary of the method: as §1
[6] = Anticancer activity against human SF295 cells; summary of the method: as §1
[7] = Anticancer activity against human SF539 cells; summary of the method: as §1
SNB-19 = test: Anticancer activity against human SNB19 cells; summary of the method: as §1
SNB-75 = test: Anticancer activity against human SNB75 cells; summary of the method: as §2
U-251 = test: Anticancer activity against human U251 cells; summary of the method: as §2
[8] = Anticancer activity against human LOXIMVI cells; conditions: LOX IMVI; summary of the method: as §1
Malme-3M = test: Anticancer activity against human MALME-3M cells; summary of the method: as §1
M14 = test: Anticancer activity against human M14 cells; summary of the method: as §1
[9] = read-out: LC50 (the source's name)

C/C1=C\CC[C@@]2(C)O[C@@H]2[C@H]2OC(=O)C(Cn3ccnc3I)[C@@H]2CC1 (stereo partly drawn)
GI50 (CCRF-CEM): 6.13 µM
CC50 (CCRF-CEM; [9]): 79.6 µM
GI50 (HL-60(TB)): 6.9 µM
CC50 (HL-60(TB); [9]): 77.5 µM
GI50 (K562): 7.36 µM
CC50 (K562; [9]): 90 µM
GI50 ([1]; MOLT-4): 19.6 µM
CC50 ([1]; MOLT-4, read-out: LC50 (the source's name)): 97.9 µM
GI50 ([2]; RPMI-8226): 17 µM
CC50 ([2]; RPMI-8226, read-out: LC50 (the source's name)): > 100 µM
GI50 (SR): 13.6 µM
CC50 (SR; [9]): > 100 µM
GI50 (A549): 19.8 µM
CC50 (A549; [9]): > 100 µM
GI50 (HOP-62): 47.4 µM
CC50 (HOP-62; [9]): > 100 µM
GI50 (NCI-H226): 15.4 µM
CC50 (NCI-H226; [9]): 62.3 µM
GI50 (NCI-H23): 23.7 µM
CC50 (NCI-H23; [9]): > 100 µM
GI50 (NCI-H322M): 61.3 µM
CC50 (NCI-H322M; [9]): > 100 µM
GI50 (NCI-H460): 30.1 µM
CC50 (NCI-H460; [9]): > 100 µM
GI50 (NCI-H522): 1.71 µM
CC50 (NCI-H522; [9]): 6.34 µM
GI50 ([3]; COLO 205): 14.5 µM
CC50 ([3]; COLO 205, read-out: LC50 (the source's name)): 58.8 µM
GI50 (HCC 2998): inactive
LC50 (HCC 2998): inactive
GI50 ([4]; HCT-116): 11.8 µM
CC50 ([4]; HCT-116, read-out: LC50 (the source's name)): 49 µM
GI50 ([5]; HCT-15): 10.7 µM
CC50 ([5]; HCT-15, read-out: LC50 (the source's name)): 55.6 µM
GI50 (HT-29): 17.6 µM
CC50 (HT-29; [9]): 61.5 µM
GI50 (KM12): 43.2 µM
CC50 (KM12; [9]): > 100 µM
GI50 (SW-620): 11.4 µM
CC50 (SW-620; [9]): 62.8 µM
GI50 (SF-268): 23 µM
CC50 (SF-268; [9]): > 100 µM
GI50 ([6]; SF-295): 32.1 µM
CC50 ([6]; SF-295, read-out: LC50 (the source's name)): > 100 µM
GI50 ([7]; SF-539): 16.7 µM
CC50 ([7]; SF-539, read-out: LC50 (the source's name)): 60.8 µM
GI50 (SNB-19): > 100 µM
CC50 (SNB-19; [9]): > 100 µM
GI50 (SNB-75): 19.3 µM
CC50 (SNB-75; [9]): > 100 µM
GI50 (U-251): 36.7 µM
CC50 (U-251; [9]): > 100 µM
GI50 [8]: 14.9 µM
CC50 [8, 9]: 60.9 µM
GI50 (Malme-3M): 10.9 µM
CC50 (Malme-3M; [9]): 62.7 µM
GI50 (M14): 16.5 µM
CC50 (M14; [9]): 65.6 µM
